What is called LD50 is the dose expected to kill half of the subjects tested. As a reminder, the GI50 is the concentration giving 50% growth inhibition. As usually defined, the IC50 is the concentration that inhibits the measured activity by half.

Here are results for one compound from ChEMBL document CHEMBL4052828, “Discovery of 4-((7H-Pyrrolo[2,3-d]pyrimidin-4-yl)amino)-N-(4-((4-methylpiperazin-1-yl)methyl)phenyl)-1H-pyrazole-3-carboxamide (FN-1501), an FLT3- and CDK-Kinase Inhibitor with Potentially High Efficiency against Acute Myelocytic Leukemia” (J Med Chem, 2018).

Data set [1] is described as follows: Toxicity in ICR mouse administered via gavage measured for 12 days. The conditions noted are these: in vivo, po.
The next data set concerns MCF7. Briefly: Growth inhibition of human MCF7 cells after 72 hrs by CellTiter-Glo assay. Type of data set: functional. The settings on record: MCF7, 72 h. (In ATP-based viability assays light output follows the ATP content of the culture.)
Data set [2] in a line: Terminal half life in dog liver microsomes by LC-MS/MS analysis. It is filed as ADME, Canis lupus familiaris, microsome. The conditions noted are these: read-out: beta t1/2 (converted). A digest of the protocol: (§1)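 Metabolic stability measured by incubating compound in human, rat, mouse, dog and monkey liver microsomes. Terminal t1/2 determined.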
A short description of data set [3]: Terminal half life in rat liver microsomes by LC-MS/MS analysis. Type of data set: ADME, microsome. The settings on record: read-out: beta t1/2 (converted). A digest of the protocol:
as §1

The nature of data set [4]: Intrinsic clearance in cynomolgus monkey liver microsomes by LC-MS/MS analysis. It is filed as ADME, Macaca fascicularis, microsome. The conditions noted are these: read-out: CLH. (In general: Liver microsomes are a subcellular fraction often used to study metabolism.)
Data set [5] in a line: Terminal half life in cynomolgus monkey liver microsomes by LC-MS/MS analysis. It is filed as ADME, Macaca fascicularis, microsome. The settings on record: read-out: beta t1/2 (converted). A digest of the protocol:
as §1

The test system of data set [6] is MV4-11. Briefly: Induction of apoptosis in human MV4-11 cells assessed as late apoptotic cells at 2 uM after 24 hrs by annexin V-FITC/propidium iodide staining-based flow cytometric method (reference value: 2.54%). It is filed as functional. In general terms: Flow cytometry measures light scatter and fluorescence of single cells or particles in a stream.
The subject of data set [7] is MV4-11. Briefly: Induction of apoptosis in human MV4-11 cells assessed as late apoptotic cells at 0.2 uM after 24 hrs by annexin V-FITC/propidium iodide staining-based flow cytometric method (reference value: 2.54%). Type of data set: functional.
A further data set deals with HCT-116. Briefly: Growth inhibition of human HCT116 cells after 72 hrs by CellTiter-Glo assay. It is filed as functional. The conditions noted are these: HCT-116, 72 h.
The next data set deals with NCI-H82. Briefly: Growth inhibition of human NCI-H82 cells after 72 hrs by CellTiter-Glo assay. The conditions noted are these: NCI-H82, 72 h. It is filed as functional.
For data set [8], the system named is MV4-11. Briefly: Induction of apoptosis in human MV4-11 cells assessed as early apoptotic cells at 0.2 uM after 24 hrs by annexin V-FITC/propidium iodide staining-based flow cytometric method (reference value: 3.54%). It is filed as functional.
Data set [9] concerns MV4-11. Briefly: Induction of apoptosis in human MV4-11 cells at 2 uM after 24 hrs by annexin V-FITC/propidium iodide staining-based flow cytometric method. Type of data set: functional, cell-based.
Data set [10] concerns MV4-11. Briefly: Induction of apoptosis in human MV4-11 cells assessed as early apoptotic cells at 0.5 uM after 24 hrs by annexin V-FITC/propidium iodide staining-based flow cytometric method (reference value: 3.54%). It is filed as functional.
Data set [11] addresses Cyclin-dependent kinase 4/cyclin D1 (Homo sapiens, UniProt P11802). Briefly: Inhibition of human CDK4/Cyclin D1 using RB protein as substrate preincubated for 20 mins followed by [gamma-33P]-ATP addition measure after 120 mins by filter binding method. It is filed as protein-complex assay. A digest of the protocol: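 Compound preincubated with kinase 20 min at room temperature. Reaction started with 10 μM [γ-33P]ATP and run 120 min at 25°C. Filter-binding read-out, curve-fitted IC50; mean ± SD of three independent experiments.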

Data set [12] relates to MV4-11. Briefly: Antitumor activity against human MV4-11 cells xenografted in nu/nu mouse assessed as tumor regression at 30 mg/kg, iv qd measured on day 21 relative to vehicle-treated control. Type of data set: functional.
The test system of a further data set is MGC-803. Briefly: Growth inhibition of human MGC803 cells after 72 hrs by CellTiter-Glo assay. It is filed as functional. The conditions noted are these: MGC-803, 72 h.
Data set [13] in a line: Intrinsic clearance in human liver microsomes by LC-MS/MS analysis. It is filed as ADME, microsome. The settings on record: read-out: CLH.
Data set [14] can be described thus: Terminal half life in mouse liver microsomes by LC-MS/MS analysis. It is filed as ADME, microsome. The settings on record: read-out: beta t1/2 (converted). A digest of the protocol:
as §1

The test system of data set [15] is MV4-11. Briefly: Growth inhibition of human MV4-11 cells after 72 hrs by CellTiter-Glo assay. It is filed as functional, cell-based. The conditions noted are these: MV4-11, 72 h. A digest of the protocol:
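MV4-11 cells grown in IMDM with 10% FBS, 2% L-glutamine and 1% pen/strep at 37 °C, 5% CO2. Seeded at 10000 cells/well and exposed to compound at various concentrations for 72 h. Viability read by CellTiter-Glo luminescence.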

The next data set concerns the target CDK2/Cyclin A1 (Homo sapiens, UniProt P24941). Briefly: Inhibition of human CDK2/Cyclin A1 using histone H1 as substrate preincubated for 20 mins followed by [gamma-33P]-ATP addition measure after 120 mins by filter binding method. Type of data set: protein-complex assay. A digest of the protocol: (§2)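 Compound preincubated with kinase 20 min at room temperature. Filter-binding read-out, curve-fitted IC50; mean ± SD of three independent experiments.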

Data set [16] has as its target T1, Receptor-type tyrosine-protein kinase FLT3 (Homo sapiens, UniProt P36888).
T1 sequence (P36888 whole entry): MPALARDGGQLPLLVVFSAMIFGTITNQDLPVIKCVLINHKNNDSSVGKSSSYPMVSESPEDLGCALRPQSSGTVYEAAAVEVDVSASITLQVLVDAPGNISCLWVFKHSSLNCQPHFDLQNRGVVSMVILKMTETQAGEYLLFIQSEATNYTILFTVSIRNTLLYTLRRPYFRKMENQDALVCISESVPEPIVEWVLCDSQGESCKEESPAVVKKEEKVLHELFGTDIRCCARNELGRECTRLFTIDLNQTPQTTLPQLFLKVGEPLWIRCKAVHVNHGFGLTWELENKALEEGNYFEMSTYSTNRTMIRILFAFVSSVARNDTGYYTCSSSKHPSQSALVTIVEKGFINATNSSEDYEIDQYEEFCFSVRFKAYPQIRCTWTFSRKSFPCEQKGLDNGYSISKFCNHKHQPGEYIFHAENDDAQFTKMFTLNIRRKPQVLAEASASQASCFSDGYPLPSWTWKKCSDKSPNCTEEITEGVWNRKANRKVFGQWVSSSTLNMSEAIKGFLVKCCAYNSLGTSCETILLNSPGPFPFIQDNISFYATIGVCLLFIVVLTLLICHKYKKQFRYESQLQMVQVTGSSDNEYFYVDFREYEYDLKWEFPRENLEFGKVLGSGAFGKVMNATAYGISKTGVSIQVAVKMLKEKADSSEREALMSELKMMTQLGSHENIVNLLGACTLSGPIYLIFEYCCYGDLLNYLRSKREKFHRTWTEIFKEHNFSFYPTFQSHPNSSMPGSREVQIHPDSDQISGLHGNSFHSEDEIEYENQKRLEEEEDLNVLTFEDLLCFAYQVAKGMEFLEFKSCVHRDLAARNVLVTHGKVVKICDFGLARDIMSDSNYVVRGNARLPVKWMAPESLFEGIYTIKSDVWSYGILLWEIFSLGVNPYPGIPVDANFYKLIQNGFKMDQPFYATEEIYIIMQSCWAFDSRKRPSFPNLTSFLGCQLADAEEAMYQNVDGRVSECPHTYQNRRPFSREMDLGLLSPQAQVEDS
Briefly: Inhibition of human FLT3 using EAIYAAPFAKKK as substrate preincubated for 20 mins followed by [gamma-33P]-ATP addition measure after 120 mins by filter binding method. In outline: as §2

Data set [17] has as its system MV4-11. Briefly: Induction of apoptosis in human MV4-11 cells assessed as late apoptotic cells at 0.5 uM after 24 hrs by annexin V-FITC/propidium iodide staining-based flow cytometric method (reference value: 2.54%). It is filed as functional.
For another data set, the species on record is Homo sapiens. Briefly: Inhibition of CDK in human MV4-11 cells assessed as decrease in Rb phosphorylation at Ser807/811 after 24 hrs by Western blot analysis. It is filed as cell-based. A digest of the protocol:
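MV4-11 cells treated with increasing concentrations of compound for 24 h. Lysates immunoblotted for phosphorylated FLT3, STAT5, ERK, AKT and Rb.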

For another data set, the system named is Lymphocyte. Briefly: Cytotoxicity against human lymphocytes assessed as decrease in cell viability after 72 hrs by MTT assay. Type of data set: cell-based.

Chain of Cyclin-dependent kinase 4/cyclin D1 (P11802 whole entry): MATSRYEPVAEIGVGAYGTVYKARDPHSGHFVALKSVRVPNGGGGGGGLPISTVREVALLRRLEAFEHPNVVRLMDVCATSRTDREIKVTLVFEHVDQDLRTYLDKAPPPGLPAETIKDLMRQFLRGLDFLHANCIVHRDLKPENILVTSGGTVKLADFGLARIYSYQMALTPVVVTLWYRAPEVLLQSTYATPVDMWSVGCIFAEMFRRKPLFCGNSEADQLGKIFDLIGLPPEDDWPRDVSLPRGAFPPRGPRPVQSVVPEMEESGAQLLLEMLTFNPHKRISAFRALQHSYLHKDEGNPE
Chain of Cyclin-dependent kinase 4/cyclin D1 (P24385 whole entry, further chain): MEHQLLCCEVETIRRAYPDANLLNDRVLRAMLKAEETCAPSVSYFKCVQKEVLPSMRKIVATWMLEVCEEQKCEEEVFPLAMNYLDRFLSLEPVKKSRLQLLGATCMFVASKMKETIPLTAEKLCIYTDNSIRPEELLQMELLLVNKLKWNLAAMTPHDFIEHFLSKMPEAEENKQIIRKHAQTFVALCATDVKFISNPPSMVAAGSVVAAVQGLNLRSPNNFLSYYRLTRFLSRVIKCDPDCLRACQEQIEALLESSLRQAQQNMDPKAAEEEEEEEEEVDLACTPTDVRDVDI

For the compound `CN1CCN(Cc2ccc(NC(=O)c3n[nH]cc3Nc3ncnc4[nH]ccc34)cc2)CC1`, in [1], the LD50 at 288 h was 186 mg/kg. The GI50 is 2840 nM with MCF7, 90 nM in the data set on HCT-116, 110 nM in the data set on NCI-H82 and 370 nM with MGC-803. Moreover, the half-life is 15.4 min in data set [2], 61.9 min in data set [3], 51.3 min in [5] and 39.6 min in [14]. Also, the CLint scaled is 36.5 mL/min/kg in data set [4] and 13.3 mL/min/kg in [13]. The Activity in the data set on MV4-11 [6] is 24.17%; in the data set with MV4-11 [7], 9.33%; in the data set with MV4-11 [8] it was 15.02%; in the data set with MV4-11 [9] it was “Dose-dependent effect”; in the data set on MV4-11 [10], 28.54%; in the data set with MV4-11 [12] it was 78.95%. Moreover, the Activity in the data set with MV4-11 [17] was 13.44%. For the same compound, the IC50 was 0.85 nM in [11]; 8 nM in the data set with MV4-11 [15]; 2.47 nM on CDK2/Cyclin A1; 0.27 to 0.28 nM in data set [16]; 492 nM in the data set on Lymphocyte. In addition, in the data set listed under Homo sapiens, the inhibition entry was “Dose-dependent effect”.
